Assay results published in BindingDB's records for doi:10.1021/jm970034q (Oxis International, 1998).
pIC50: −log10 of the molar value.

Target: T1, Polyunsaturated fatty acid 5-lipoxygenase (Rattus norvegicus, UniProt P12527)
T1 sequence (P12527 whole entry): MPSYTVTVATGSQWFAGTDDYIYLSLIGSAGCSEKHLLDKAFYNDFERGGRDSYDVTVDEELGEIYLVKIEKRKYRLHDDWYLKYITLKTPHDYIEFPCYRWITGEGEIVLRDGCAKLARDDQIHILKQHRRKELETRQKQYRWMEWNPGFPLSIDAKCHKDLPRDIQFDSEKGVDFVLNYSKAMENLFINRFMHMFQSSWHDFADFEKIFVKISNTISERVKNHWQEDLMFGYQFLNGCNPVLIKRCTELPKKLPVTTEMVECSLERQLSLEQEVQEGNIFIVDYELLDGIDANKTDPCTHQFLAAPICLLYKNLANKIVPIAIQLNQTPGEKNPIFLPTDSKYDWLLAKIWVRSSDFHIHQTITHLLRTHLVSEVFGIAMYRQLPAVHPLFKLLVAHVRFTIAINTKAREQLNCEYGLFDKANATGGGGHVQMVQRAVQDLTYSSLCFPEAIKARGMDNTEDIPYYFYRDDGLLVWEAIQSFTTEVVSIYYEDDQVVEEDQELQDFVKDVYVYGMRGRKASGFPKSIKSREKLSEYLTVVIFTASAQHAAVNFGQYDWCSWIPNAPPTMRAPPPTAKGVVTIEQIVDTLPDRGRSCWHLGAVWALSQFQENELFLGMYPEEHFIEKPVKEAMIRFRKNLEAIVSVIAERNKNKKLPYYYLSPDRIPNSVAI
Assay: Inhibitory activity against 5-lipoxygenase obtained from rat basophilic leukemia cells
How it was run: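 IC50 was determined against 5-LO in a broken RBL-1 cell assay, using a crude enzyme preparation from rat basophilic leukemia cells.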

pIC50: 6.52
SMILES: Oc1oc(CCC#Cc2ccccc2CSc2ccccc2)c(O)c1O [3,4-Dihydroxy-5-[4-(2-phenylsulfanylmethyl-phenyl)-but-3-ynyl]-5H-furan-2-one]
